Results published in ChEMBL document CHEMBL1145801, “Inhibition of Cdc25 phosphatases by indolyldihydroxyquinones” (J Med Chem, 2003).

Experiments:
[1] = biological target: T1, M-phase inducer phosphatase 3 (Homo sapiens) (UniProt P30307); assay: Percent inhibition of cell division cycle 25 degree C at 50 uM
T1 sequence (whole entry): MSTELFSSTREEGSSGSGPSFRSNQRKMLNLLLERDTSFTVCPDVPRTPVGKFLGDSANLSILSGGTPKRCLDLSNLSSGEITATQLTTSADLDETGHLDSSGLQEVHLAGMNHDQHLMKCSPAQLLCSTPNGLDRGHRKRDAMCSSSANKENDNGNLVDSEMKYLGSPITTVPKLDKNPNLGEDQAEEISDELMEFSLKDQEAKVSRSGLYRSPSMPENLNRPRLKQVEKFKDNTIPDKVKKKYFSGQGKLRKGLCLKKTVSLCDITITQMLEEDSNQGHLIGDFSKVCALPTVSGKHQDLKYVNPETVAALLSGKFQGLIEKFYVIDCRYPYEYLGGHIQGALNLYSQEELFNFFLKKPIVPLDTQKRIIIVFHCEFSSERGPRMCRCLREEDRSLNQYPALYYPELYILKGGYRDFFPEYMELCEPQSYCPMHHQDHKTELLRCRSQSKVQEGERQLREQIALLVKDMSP
Summary of the method: (§1)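 Single-point screen at 50 μM inhibitor against Cdc25A, Cdc25B or Cdc25C with 50 μM 3-O-methylfluorescein phosphate, product followed at 477 nm in time-dependent assays. Activity was compared with a simultaneous no-inhibitor control, and selected compounds were run in duplicate (average error ±7%).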

[2] = biological target: T2, M-phase inducer phosphatase 1 (Homo sapiens) (UniProt P30304); assay: Percent inhibition of cell division cycle 25A at 50 uM; summary of the method: as §1
T2 sequence (whole entry): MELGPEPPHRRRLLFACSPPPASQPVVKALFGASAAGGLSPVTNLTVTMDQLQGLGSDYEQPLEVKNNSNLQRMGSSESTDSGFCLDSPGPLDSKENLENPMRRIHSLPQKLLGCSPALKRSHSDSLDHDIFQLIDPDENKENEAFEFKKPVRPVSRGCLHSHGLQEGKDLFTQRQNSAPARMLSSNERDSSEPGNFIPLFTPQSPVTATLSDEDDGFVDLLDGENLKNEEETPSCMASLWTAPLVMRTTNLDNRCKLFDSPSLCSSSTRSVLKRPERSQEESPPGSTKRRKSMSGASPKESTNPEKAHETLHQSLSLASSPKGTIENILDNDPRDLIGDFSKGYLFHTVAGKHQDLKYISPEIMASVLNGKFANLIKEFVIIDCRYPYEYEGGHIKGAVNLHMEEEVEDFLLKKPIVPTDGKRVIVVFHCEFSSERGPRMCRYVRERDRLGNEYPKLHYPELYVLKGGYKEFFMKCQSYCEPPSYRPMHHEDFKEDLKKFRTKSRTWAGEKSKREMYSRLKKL

[3] = biological target: T3, M-phase inducer phosphatase 2 (Homo sapiens) (UniProt P30305); assay: Percent inhibition of cell division cycle 25B at 50 uM; summary of the method: as §1
T3 sequence (whole entry): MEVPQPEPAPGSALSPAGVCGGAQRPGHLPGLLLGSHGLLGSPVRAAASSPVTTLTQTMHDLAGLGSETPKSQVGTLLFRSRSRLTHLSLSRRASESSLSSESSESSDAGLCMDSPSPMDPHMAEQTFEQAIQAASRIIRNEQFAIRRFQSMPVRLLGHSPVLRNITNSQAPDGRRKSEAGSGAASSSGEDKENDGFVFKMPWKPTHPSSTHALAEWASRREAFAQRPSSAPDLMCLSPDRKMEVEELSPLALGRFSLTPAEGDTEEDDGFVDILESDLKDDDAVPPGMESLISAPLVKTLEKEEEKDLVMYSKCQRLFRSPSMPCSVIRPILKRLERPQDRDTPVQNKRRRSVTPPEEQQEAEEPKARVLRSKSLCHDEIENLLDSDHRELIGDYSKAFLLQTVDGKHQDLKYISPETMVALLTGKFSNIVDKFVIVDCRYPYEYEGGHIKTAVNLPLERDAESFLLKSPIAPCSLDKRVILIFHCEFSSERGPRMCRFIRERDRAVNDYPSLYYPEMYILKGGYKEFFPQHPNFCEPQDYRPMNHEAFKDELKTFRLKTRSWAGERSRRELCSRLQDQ

[4] = biological target: T4, M-phase inducer phosphatase 1 (Homo sapiens, UniProt P30304); assay: Eight point inhibitory concentration against Cell division cycle 25A was determined
T4 sequence (P30304 whole entry): T2 sequence (whole entry)
Summary of the method: (§2)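 Phosphatase activity measured with 3-O-methylfluorescein phosphate at 50 μM (~5 × Km), product formation followed at 477 nm by UV-vis under initial velocity conditions (2–5% turnover) in time-dependent assays. Eight inhibitor concentrations were used, and IC50 was obtained by fitting to a dose–response equation.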

[5] = biological target: T5, M-phase inducer phosphatase 2 (Homo sapiens, UniProt P30305); assay: Eight point inhibitory concentration against Cell division cycle 25B was determined
T5 sequence (P30305 whole entry): T3 sequence (whole entry)
Summary of the method: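 Cdc25B activity read by UV-vis at 477 nm as product formed from 3-O-methylfluorescein phosphate (mFP) at 50 μM (~5 × Km), time-dependent, initial-velocity conditions (2–5% turnover); eight inhibitor concentrations, IC50 fitted to eq 1. Each reaction compared with a simultaneous no-inhibitor control; selected compounds run in duplicate.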

[6] = biological target: T6, M-phase inducer phosphatase 3 (Homo sapiens, UniProt P30307); assay: Eight point inhibitory concentration against Cell division cycle 25 degree C was determined; summary of the method: as §2
T6 sequence (P30307 whole entry): T1 sequence (whole entry)

Row | SMILES | inhibition [1] [%] | inhibition [2] [%] | inhibition [3] [%] | IC50 [4] [µM] | IC50 [5] [µM] | IC50 [6] [µM]
1 | O=C1C=C(O)C(=O)C(c2c[nH]c3cc(F)ccc23)=C1O | 48 | 97 | 90 | – | – | –
2 | O=C1C=C(O)C(=O)C(c2c[nH]c3c(Cc4ccccc4)cccc23)=C1O | 98 | 100 | 97 | 2.3 | 2.3 | 15
3 | O=C1C=C(O)C(=O)C(c2c[nH]c3c(-c4ccccc4)cccc23)=C1O | 91 | 99 | 92 | 2.5 | 2.5 | 27
4 | O=C1C=C(O)C(=O)C(c2c[nH]c3cccc(Br)c23)=C1O | 54 | 51 | 6 | – | – | –
5 | O=C1C=C(O)C(=O)C(c2c[nH]c3cc(OCc4ccccc4)ccc23)=C1O | 92 | 82 | 97 | – | – | –
6 | O=C1C=C(O)C(=O)C(c2c[nH]c3cccc(Cl)c23)=C1O | 0 | 22 | 21 | 28 | > 50 | > 50
7 | COc1cccc2[nH]cc(C3=C(O)C(O)=CC(=O)C3=O)c12 | 19 | 40 | 21 | – | – | –
8 | O=C1/C(=N/CCc2cc(Br)c(O)c(Br)c2)C=C(O)c2cccnc21 | – | – | – | 15 | 35 | 35
9 | O=C1C=C(O)C(=O)C(c2c[nH]c3ccc(Cl)cc23)=C1O | 45 | 59 | 32 | – | – | –
10 | O=C1C=C(O)C(=O)C(c2c[nH]c3c(OCc4ccccc4)cccc23)=C1O | 85 | 98 | 97 | 4.2 | 4.2 | 6.9
11 | O=C1C=C(O)C(=O)C(c2c[nH]c3ccc(F)cc23)=C1O | 23 | 39 | 32 | – | – | –
12 | O=C1C=C(O)C(=O)C(c2c[nH]c3ccc(Br)cc23)=C1O | 26 | 83 | 55 | 5.8 | – | –
13 | Cc1cccc2[nH]cc(C3=C(O)C(O)=CC(=O)C3=O)c12 | 28 | 39 | 9 | – | – | –
14 | Cc1ccc2c(C3=C(O)C(O)=CC(=O)C3=O)c[nH]c2c1 | 28 | 66 | 16 | – | – | –
15 | O=C1C=C(O)C(=O)C(c2c[nH]c3cc4c(cc23)OCO4)=C1O | 63 | 99 | 88 | – | – | –
16 | O=C1C=C(O)C(=O)C(c2c[nH]c3c(F)cccc23)=C1O | 68 | 100 | 67 | – | – | –
17 | Cc1ccc2c(C3=C(O)C(O)=CC(=O)C3=O)c[nH]c2c1C | 20 | 9 | 32 | – | – | –
18 | O=C1C=C(O)C(=O)C(c2c[nH]c3ccc(OCc4ccccc4)cc23)=C1O | 26 | 100 | 50 | 5.5 | – | –
19 | COc1cccc2c(C3=C(O)C(O)=CC(=O)C3=O)c[nH]c12 | 13 | 0 | 15 | – | – | –
20 | O=C1C=C(O)C(=O)C(c2c[nH]c3cccc(OCc4ccccc4)c23)=C1O | 2 | 48 | 0 | – | – | –
21 | O=C1C=C(O)C(=O)C(c2c[nH]c3cccc(F)c23)=C1O | 0 | 20 | 5 | – | – | –
22 | O=C1C=C(O)C(=O)C(c2c[nH]c3c(Br)cccc23)=C1O | 11 | 11 | 45 | – | – | –
23 | COc1cc2[nH]cc(C3=C(O)C(O)=CC(=O)C3=O)c2cc1OC | 20 | 54 | 19 | – | – | –
24 | O=C1C=C(O)C(=O)C(c2c(-c3ccccc3)[nH]c3ccccc23)=C1O | 18 | 40 | 38 | – | – | –
25 | CC(C)=CCc1c(Cl)ccc2c(C3=C(O)C(O)=CC(=O)C3=O)c[nH]c12 | – | – | – | 4 | 7.2 | 11
26 | CC(C)=CCC/C(C)=C/Cc1cccc2c(C3=C(O)C(O)=CC(=O)C3=O)c[nH]c12 | 96 | 86 | 95 | 1 | – | 10
27 | O=C1C=C(O)C(=O)C(c2c[nH]c3c(Cl)cccc23)=C1O | 54 | 0 | 23 | – | – | –
28 | COc1ccc2[nH]cc(C3=C(O)C(O)=CC(=O)C3=O)c2c1 | 0 | 0 | 0 | – | – | –

The remaining lines, values ahead:

Row | inhibition [1] [%] | inhibition [2] [%] | inhibition [3] [%] | IC50 [4] [µM] | IC50 [5] [µM] | IC50 [6] [µM] | SMILES
29 | 0 | 0 | 16 | – | – | – | Cc1ccc2c(C3=C(O)C(O)=CC(=O)C3=O)c(C)[nH]c2c1
30 | 22 | 44 | 11 | – | – | – | CC1(c2[nH]c3ccccc3c2C2=C(O)C(O)=CC(=O)C2=O)CCCCC1
31 | 25 | 18 | 20 | – | – | – | Cc1ccc2[nH]c(C)c(C3=C(O)C(O)=CC(=O)C3=O)c2c1
32 | 0 | 22 | 32 | 35 | > 50 | > 50 | O=C1C=C(O)C(=O)C(c2c(C3CC3)[nH]c3ccccc23)=C1O
33 | 1 | 0 | 0 | – | – | – | Cc1cccc2c(C3=C(O)C(O)=CC(=O)C3=O)c[nH]c12
34 | 5 | 24 | 9 | – | – | – | Cc1[nH]c2ccccc2c1C1=C(O)C(O)=CC(=O)C1=O
35 | 30 | 0 | 42 | – | – | – | Cc1[nH]c2ccc(Cl)cc2c1C1=C(O)C(O)=CC(=O)C1=O
36 | 0 | 0 | 0 | – | – | – | Cc1[nH]c2c(C)cccc2c1C1=C(O)C(O)=CC(=O)C1=O
37 | 21 | 12 | 0 | – | – | – | C=CC(C)(C)c1[nH]c2ccccc2c1C1=C(O)C(O)=CC(=O)C1=O
38 | 31 | 0 | 0 | – | – | – | COc1ccc2[nH]c(C)c(C3=C(O)C(O)=CC(=O)C3=O)c2c1
39 | 14 | 15 | 36 | – | – | – | CCc1[nH]c2ccccc2c1C1=C(O)C(O)=CC(=O)C1=O
40 | 19 | 18 | 42 | – | – | – | Cn1cc(C2=C(O)C(O)=CC(=O)C2=O)c2ccccc21
41 | 0 | 30 | 11 | – | – | – | CC(C)(C)c1[nH]c2ccccc2c1C1=C(O)C(O)=CC(=O)C1=O
42 | 0 | 0 | 17 | – | – | – | CC1(c2[nH]c3ccccc3c2C2=C(O)C(O)=CC(=O)C2=O)CC1
43 | 0 | 7 | 13 | – | – | – | CC(C)c1[nH]c2ccccc2c1C1=C(O)C(O)=CC(=O)C1=O
